Converted amounts (≈) assume the structure as drawn. A value given as a limit tells only on which side of the number the result lay.

The term IC50 denotes the point on the concentration scale where inhibition reaches its midpoint. For orientation: AUC(0-t) means exposure summed from dosing to a finite time, without extrapolation to infinity. Usually bioavailability stands for the share of a dose that reaches the circulation, judged against a reference dose that is usually intravenous. The half-life is the time needed for the level to fall by half in the phase considered. Usually Cmax stands for the peak of the concentration-time curve.

The nature of data set [1]: Volume of distribution at steady state in beagle dog at 1 mg/kg, iv or 5 mg/kg, po by LC-MS/MS method. It is filed as ADME, organism-based, Canis lupus familiaris. Particulars: in vivo, read-out: Vdss. The method, boiled down:
(§1)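 Non-naïve male beagle dogs or cynomolgus monkeys, n=3 per route. Dosing was 1 mg/kg i.v. in EtOH/PEG400/water 20/15/65 or 5 mg/kg p.o. in 0.5% methylcellulose/0.2% Tween 80; the p.o. group was fasted overnight. Peripheral blood was taken pre-dose to 24 h into K2EDTA and processed to plasma. Quantified by LC-MS/MS.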

For a further data set, the species on record is Homo sapiens. Description: Selectivity ratio of IC50 for human recombinant His-tagged BRD4 bromodomain-1 to IC50 for recombinant His-tagged human CBP […]. In a few lines:
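TR-FRET competition binding: recombinant His-tagged bromodomains bind a biotinylated small-molecule ligand, and competing compound lowers the signal. IC50s are geometric means of at least two determinations. Selectivity is BRD4(1) IC50 (nM) divided by CBP IC50 (nM).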

Data set [2] concerns the target Histone acetyltransferase KAT2A (Homo sapiens, UniProt Q92830). Description: Displacement of biotinylated histone H3K14 peptide ligand from recombinant His-tagged human GCN5L2 measured after 10 mins by TR-FRET assay. On the technique in general: Time-resolved FRET reads energy transfer from a long-lived donor to a nearby acceptor.
Data set [3] is described as follows: AUClast in cynomolgus monkey at 1 mg/kg, iv or 5 mg/kg, po by LC-MS/MS method. The class given is ADME, organism-based, Macaca fascicularis. The conditions noted are these: in vivo. In a few lines: (§2)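 Non-naïve male cynomolgus monkeys, at least 2 years old, n = 3 per route. Given 1 mg/kg i.v. in EtOH/PEG400/water (20/15/65) or 5 mg/kg p.o. in 0.5% methylcellulose, 0.2% Tween 80; oral groups fasted. Plasma (K2EDTA) collected pre-dose to 24 h. Analysed by non-validated LC-MS/MS.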

The target in data set [4] is Bromodomain-containing protein 8 (Homo sapiens, UniProt Q9H0E9). Nature of the data set: Displacement of biotinylated histone H3K14 peptide ligand from recombinant His-tagged BRD8 bromodomain-1 (unknown origin) measured after 10 mins by TR-FRET assay.
Data set [5] can be described thus: Volume of distribution at steady state in CD-1 mouse at 1 mg/kg, iv or 5 mg/kg, po by LC-MS/MS method. It is filed as ADME, organism-based. The conditions noted are these: in vivo, read-out: Vdss. The method, boiled down:
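Female CD-1 mice, 6–9 weeks old, n=3 per route. Dosing was 1 mg/kg i.v. in PEG400/water 35/65 or 5 mg/kg p.o. in 0.5% methylcellulose/0.2% Tween 80. Serial tail-nick blood was taken to 24 h and diluted in EDTA water. Quantified by LC-MS/MS (MRM, positive ESI), LLOQ 0.002 μM.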

Data set [6] has as its target Bromodomain adjacent to zinc finger domain protein 2B (Homo sapiens, UniProt Q9UIF8). Nature of the data set: Displacement of biotinylated histone H3K14 peptide ligand from human recombinant His-tagged BAZ2B measured after 10 mins by TR-FRET assay.
The target of the next data set is Peregrin (Homo sapiens, UniProt P55201). Description: Displacement of biotinylated histone H3K14 peptide ligand from human recombinant His-tagged BRPF1 measured after 10 mins by TR-FRET assay.
Data set [7] is described as follows: AUClast in beagle dog at 1 mg/kg, iv or 5 mg/kg, po by LC-MS/MS method. It is filed as ADME, organism-based, Canis lupus familiaris. The conditions noted are these: in vivo. In a few lines: (§3)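 Non-naïve male beagle dogs, n = 3 per route. Dosed 1 mg/kg i.v. in EtOH/PEG400/water (20/15/65) or 5 mg/kg p.o. in 0.5% methylcellulose, 0.2% Tween 80; oral groups fasted overnight until 4 h post-dose. Peripheral blood taken pre-dose to 24 h and processed to K2EDTA plasma. Analysed by non-validated LC-MS/MS.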

Data set [8] can be described thus: Oral bioavailability in beagle dog at 5 mg/kg by LC-MS/MS method. Particulars: in vivo. It is filed as ADME, organism-based, Canis lupus familiaris. The method, boiled down:
as §3

The nature of data set [9]: Kinetic solubility of the compound in PBS at 200 uM at pH 7.4 after 24 hrs by LCMS-chemiluminescence nitrogen detection assay. It is filed as physicochemical. The conditions noted are these: read-out: Kinetic_solubility. In a few lines: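 A 10 mM DMSO stock was diluted into PBS pH 7.4 to give 200 µM compound in 2% DMSO. Samples were shaken for 24 h at room temperature at 1000 rpm, then filtered and diluted 2-fold. Each was injected twice into LCMS-CLND and quantified against a caffeine calibration curve with correction for nitrogen count.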

Data set [10] is described as follows: AUClast in CD-1 mouse at 1 mg/kg, iv or 5 mg/kg, po by LC-MS/MS method. The class given is ADME, organism-based. The conditions noted are these: in vivo. The method, boiled down:
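Female CD-1 mice, 6–9 weeks, n = 3 per route. Dosed 1 mg/kg i.v. in PEG400/water (35/65) or 5 mg/kg p.o. as a suspension in 0.5% methylcellulose, 0.2% Tween 80. Serial tail-nick blood sampled to 24 h, diluted in EDTA-water. Parent drug measured by non-validated LC-MS/MS after acetonitrile precipitation with an indomethacin internal standard.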

For data set [11], the target named is Transcription initiation factor TFIID subunit 1 (Homo sapiens, UniProt P21675). Nature of the data set: Displacement of biotinylated histone H3K14 peptide ligand from recombinant His-tagged TAF1 bromodomain-2 (unknown origin) measured after 10 mins by TR-FRET assay.
Chain of Transcription initiation factor TFIID subunit 1 (P21675 whole entry): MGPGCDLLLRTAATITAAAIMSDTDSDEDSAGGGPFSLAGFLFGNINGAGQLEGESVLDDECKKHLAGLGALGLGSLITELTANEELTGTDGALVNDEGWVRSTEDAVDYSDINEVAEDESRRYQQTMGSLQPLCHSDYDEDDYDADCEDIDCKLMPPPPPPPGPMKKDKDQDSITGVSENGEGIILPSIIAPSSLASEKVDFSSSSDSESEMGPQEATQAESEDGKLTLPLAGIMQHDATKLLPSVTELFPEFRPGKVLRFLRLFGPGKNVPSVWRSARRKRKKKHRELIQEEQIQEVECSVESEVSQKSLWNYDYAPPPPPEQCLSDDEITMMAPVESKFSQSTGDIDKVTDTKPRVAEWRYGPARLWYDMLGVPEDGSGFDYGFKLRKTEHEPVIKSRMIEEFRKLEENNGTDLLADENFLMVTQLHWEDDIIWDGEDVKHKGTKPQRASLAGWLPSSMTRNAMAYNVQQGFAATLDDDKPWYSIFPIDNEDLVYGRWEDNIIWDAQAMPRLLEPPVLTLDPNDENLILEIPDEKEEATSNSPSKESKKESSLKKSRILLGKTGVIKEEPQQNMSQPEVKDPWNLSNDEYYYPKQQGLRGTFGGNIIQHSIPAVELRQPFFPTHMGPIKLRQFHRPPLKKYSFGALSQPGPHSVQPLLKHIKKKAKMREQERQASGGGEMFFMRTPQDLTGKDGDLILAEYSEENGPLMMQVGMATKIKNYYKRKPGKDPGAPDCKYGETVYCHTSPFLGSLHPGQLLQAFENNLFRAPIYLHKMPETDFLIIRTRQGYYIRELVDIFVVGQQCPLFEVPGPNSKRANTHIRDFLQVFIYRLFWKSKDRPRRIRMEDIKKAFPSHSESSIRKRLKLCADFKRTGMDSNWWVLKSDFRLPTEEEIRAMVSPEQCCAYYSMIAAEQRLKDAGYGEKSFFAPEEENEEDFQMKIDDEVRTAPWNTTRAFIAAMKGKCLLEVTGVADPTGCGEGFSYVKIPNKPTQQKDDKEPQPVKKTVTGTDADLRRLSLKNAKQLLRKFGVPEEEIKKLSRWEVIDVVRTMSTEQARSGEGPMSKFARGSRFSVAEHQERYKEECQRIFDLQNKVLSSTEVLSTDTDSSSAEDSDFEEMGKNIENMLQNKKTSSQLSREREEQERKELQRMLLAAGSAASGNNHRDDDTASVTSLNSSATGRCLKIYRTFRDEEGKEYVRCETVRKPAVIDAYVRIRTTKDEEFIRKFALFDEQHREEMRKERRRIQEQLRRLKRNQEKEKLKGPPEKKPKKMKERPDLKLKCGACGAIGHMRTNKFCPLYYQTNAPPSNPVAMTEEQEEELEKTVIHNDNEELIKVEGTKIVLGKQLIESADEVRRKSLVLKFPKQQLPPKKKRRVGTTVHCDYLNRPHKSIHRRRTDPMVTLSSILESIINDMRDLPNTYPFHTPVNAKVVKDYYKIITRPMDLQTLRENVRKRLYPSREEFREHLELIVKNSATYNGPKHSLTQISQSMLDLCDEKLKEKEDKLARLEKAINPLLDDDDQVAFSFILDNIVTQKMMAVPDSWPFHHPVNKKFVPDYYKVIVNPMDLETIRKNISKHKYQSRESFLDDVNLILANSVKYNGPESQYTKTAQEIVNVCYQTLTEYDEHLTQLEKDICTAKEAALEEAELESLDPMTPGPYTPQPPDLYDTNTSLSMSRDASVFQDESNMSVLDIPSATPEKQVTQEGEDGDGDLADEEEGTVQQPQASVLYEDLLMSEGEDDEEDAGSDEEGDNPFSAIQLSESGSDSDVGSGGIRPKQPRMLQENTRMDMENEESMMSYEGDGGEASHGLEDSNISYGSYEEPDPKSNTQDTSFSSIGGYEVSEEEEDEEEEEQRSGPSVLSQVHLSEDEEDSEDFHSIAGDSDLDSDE
The target in data set [12] is Histone acetyltransferase KAT2B (Homo sapiens, UniProt Q92831). Description: Displacement of biotinylated histone H3K14 peptide ligand from human recombinant His-tagged PCAF measured after 10 mins by TR-FRET assay.
Chain of Histone acetyltransferase KAT2B (Q92831 whole entry): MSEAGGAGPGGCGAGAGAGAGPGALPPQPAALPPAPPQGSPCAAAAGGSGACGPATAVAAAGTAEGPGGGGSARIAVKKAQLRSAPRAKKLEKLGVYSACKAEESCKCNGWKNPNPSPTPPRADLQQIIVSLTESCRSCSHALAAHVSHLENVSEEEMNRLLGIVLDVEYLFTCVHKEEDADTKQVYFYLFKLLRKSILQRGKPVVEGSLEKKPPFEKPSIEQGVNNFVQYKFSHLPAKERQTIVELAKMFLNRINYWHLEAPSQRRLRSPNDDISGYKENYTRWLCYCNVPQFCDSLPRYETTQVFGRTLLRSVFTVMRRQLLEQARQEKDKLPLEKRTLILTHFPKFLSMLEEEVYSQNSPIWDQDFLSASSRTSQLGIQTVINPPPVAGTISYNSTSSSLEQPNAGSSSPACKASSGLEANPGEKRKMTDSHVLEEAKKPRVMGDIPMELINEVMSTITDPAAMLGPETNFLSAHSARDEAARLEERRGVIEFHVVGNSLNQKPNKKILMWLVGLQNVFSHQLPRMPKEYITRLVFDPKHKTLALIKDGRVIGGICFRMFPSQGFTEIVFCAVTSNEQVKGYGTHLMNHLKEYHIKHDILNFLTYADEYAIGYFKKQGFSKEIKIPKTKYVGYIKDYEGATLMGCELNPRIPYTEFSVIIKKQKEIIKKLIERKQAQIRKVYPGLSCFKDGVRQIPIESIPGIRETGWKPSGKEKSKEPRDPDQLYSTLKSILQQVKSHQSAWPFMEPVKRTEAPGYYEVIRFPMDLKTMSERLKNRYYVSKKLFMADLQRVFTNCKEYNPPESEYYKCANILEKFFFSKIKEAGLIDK
A further data set deals with Rattus norvegicus. Nature of the data set: Neurotoxicity in rat assessed as effect on vocalization and hyperactivity at 250 mg/kg administered as single dose. The class given is toxicity, organism-based. Particulars: in vivo.
The nature of data set [13]: Half life in Sprague-Dawley rat at 1 mg/kg, iv or 5 mg/kg, po by LC-MS/MS method. It is filed as ADME, organism-based. The conditions noted are these: in vivo. The method, boiled down: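 Male Sprague-Dawley rats, 6–9 weeks, n = 3 per route. Dosed 1 mg/kg i.v. in PEG400/water (35/65) or 5 mg/kg p.o. in 0.5% methylcellulose, 0.2% Tween 80; oral groups fasted overnight until 4 h post-dose. Catheter blood sampled 0.033–24 h into K2EDTA and spun to plasma. Analysed by non-validated LC-MS/MS.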

A short description of data set [14]: Protein binding in cynomolgus monkey plasma at 5 uM incubated for 4 hrs measured by LC-MS/MS method. It is filed as ADME, cell-free, Macaca fascicularis. Particulars: read-out: PPB (converted).
Data set [15] is described as follows: Volume of distribution at steady state in Sprague-Dawley rat at 1 mg/kg, iv or 5 mg/kg, po by LC-MS/MS method. It is filed as ADME, organism-based. Particulars: in vivo, read-out: Vdss. The method, boiled down:
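Male Sprague-Dawley rats, 6–9 weeks old, n=3 per route. Dosing was 1 mg/kg i.v. in PEG400/water 35/65 or 5 mg/kg p.o. in 0.5% methylcellulose/0.2% Tween 80; the p.o. group was fasted overnight. Catheter blood was taken at 0.033–24 h into K2EDTA and processed to plasma. Quantified by LC-MS/MS.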

Data set [16] can be described thus: Volume of distribution at steady state in cynomolgus monkey at 1 mg/kg, iv or 5 mg/kg, po by LC-MS/MS method. The class given is ADME, organism-based, Macaca fascicularis. Particulars: in vivo, read-out: Vdss. The method, boiled down:
as §1

Data set [17] can be described thus: Protein binding in dog plasma at 5 uM incubated for 4 hrs measured by LC-MS/MS method. The class given is ADME, cell-free, Canis lupus familiaris. Particulars: read-out: PPB (converted).
The nature of data set [18]: Half life in cynomolgus monkey at 1 mg/kg, iv or 5 mg/kg, po by LC-MS/MS method. Particulars: in vivo. The class given is ADME, organism-based, Macaca fascicularis. The method, boiled down:
as §2

The nature of data set [19]: Cmax in cynomolgus monkey at 1 mg/kg, iv or 5 mg/kg, po by LC-MS/MS method. It is filed as ADME, organism-based, Macaca fascicularis. Particulars: in vivo. The method, boiled down: as §2

Chain of Bromodomain adjacent to zinc finger domain protein 2B (Q9UIF8 whole entry, the tested form may be a part): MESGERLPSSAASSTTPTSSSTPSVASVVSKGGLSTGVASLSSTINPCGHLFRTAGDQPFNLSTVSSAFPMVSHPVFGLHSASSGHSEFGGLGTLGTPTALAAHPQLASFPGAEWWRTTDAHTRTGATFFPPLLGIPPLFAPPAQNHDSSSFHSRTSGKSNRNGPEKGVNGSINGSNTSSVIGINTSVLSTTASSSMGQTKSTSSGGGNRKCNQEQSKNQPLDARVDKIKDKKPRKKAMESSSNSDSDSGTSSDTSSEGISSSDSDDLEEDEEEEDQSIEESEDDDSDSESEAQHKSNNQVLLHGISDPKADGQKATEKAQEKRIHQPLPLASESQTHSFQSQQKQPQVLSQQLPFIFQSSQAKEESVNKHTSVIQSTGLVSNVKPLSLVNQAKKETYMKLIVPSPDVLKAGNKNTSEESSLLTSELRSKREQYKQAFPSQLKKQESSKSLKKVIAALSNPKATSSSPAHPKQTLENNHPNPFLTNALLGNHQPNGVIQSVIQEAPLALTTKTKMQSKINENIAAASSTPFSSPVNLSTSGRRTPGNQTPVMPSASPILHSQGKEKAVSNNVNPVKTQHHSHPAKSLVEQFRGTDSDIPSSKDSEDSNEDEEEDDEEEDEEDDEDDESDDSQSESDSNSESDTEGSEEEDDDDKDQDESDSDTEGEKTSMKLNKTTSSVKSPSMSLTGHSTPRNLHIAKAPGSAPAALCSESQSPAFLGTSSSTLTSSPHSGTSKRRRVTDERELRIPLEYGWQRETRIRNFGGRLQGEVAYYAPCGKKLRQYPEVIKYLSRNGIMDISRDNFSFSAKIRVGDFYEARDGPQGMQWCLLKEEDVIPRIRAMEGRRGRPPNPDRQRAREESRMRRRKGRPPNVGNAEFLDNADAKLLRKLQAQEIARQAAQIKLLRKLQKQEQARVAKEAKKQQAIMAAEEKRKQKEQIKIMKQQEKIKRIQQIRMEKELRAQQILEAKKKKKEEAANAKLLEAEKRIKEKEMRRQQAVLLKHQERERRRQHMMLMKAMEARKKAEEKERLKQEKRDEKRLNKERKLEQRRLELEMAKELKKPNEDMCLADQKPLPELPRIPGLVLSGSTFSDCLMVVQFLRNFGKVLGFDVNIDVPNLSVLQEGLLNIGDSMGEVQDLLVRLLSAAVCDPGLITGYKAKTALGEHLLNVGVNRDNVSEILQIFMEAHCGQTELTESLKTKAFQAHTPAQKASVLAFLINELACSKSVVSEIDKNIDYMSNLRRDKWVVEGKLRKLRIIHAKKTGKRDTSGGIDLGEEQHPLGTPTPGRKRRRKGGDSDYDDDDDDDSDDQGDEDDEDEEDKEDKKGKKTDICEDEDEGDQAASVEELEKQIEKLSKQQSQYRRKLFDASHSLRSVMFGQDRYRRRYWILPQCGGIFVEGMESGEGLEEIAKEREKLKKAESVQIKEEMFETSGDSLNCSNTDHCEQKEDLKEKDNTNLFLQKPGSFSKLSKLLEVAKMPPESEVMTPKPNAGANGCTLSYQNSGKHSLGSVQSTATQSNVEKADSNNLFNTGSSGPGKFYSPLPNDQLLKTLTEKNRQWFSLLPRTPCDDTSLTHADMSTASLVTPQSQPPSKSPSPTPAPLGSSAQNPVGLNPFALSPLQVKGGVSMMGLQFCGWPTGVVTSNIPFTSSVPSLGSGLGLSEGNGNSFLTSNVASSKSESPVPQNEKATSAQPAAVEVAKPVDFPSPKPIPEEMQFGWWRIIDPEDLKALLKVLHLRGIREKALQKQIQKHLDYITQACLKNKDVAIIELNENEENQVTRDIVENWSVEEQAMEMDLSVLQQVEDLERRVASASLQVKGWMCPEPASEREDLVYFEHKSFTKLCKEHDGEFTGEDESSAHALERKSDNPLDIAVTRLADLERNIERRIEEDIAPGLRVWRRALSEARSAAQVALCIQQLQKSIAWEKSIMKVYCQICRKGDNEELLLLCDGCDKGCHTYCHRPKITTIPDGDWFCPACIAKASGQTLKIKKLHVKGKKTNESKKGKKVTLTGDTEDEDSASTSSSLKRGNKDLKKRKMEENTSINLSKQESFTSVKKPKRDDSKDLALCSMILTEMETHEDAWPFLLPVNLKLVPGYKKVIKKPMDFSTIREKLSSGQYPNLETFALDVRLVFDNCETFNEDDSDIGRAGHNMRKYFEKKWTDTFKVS

For the molecule `CC(=O)N1CCc2c(c(N3CCCc4cc(-c5cnn(C)c5)c(C(F)F)cc43)nn2C2CCOCC2)C1`, the Vd in data set [1] came out at 1 L/kg; in data set [5] it was 0.81 L/kg; in [15], 0.81 L/kg; in data set [16] it was 1.4 L/kg. The Ratio IC50 in the data set listed under Homo sapiens is 3820. The IC50 (in data set [2]; in data set [4]; in data set [6]; at Peregrin; in [11]; in data set [12]) was more than 20 µM in each case. The values for the exposure AUC(0-t) in data set [3], in data set [7] and in data set [10] were 8.5 µM·h, 31 µM·h and 13.7 µM·h, respectively. Moreover, the bioavailability in data set [8] worked out at 94%. For the same molecule, the solubility kinetic at 24 h, 200 µM in data set [9] stood at 76 µM (≈ 38.8 µg/mL). Also, in the data set with Rattus norvegicus, the Activity entry is “Toxic”. The half-life in data set [13] is 0.66 h; in [18], 2.8 h. The fraction unbound at 4 h, 5 µM is 0.21 in data set [14] and 0.19 in data set [17]. In addition, in data set [19], the Cmax came out at 1600 nM.

As to `CNC(=O)N1CCc2c(c(N3CCCc4cc(-c5cnn(C)c5)c(C(F)F)cc43)nn2C2CCOCC2)C1`, the Vd in data set [1] turned out to be 1.5 L/kg; in [5] it was 0.6 L/kg; in data set [15], 0.64 L/kg; in data set [16], 1 L/kg. The Ratio IC50 in the data set filed under Homo sapiens stood at 5420. The half-inhibitory concentration (IC50) was more than 20 µM in [2]; more than 20 µM in [4]; more than 18 µM in data set [6]; 4.6 µM on Peregrin; more than 20 µM in data set [11]; more than 20 µM in [12]. The values for the AUC(0-t) in data set [3], in [7] and in data set [10] were 2.5 µM·h, 44 µM·h and 6.5 µM·h, respectively. In data set [8], this molecule showed a bioavailability of 100%. The solubility kinetic at 24 h, 200 µM in data set [9] was found to be 95 µM (≈ 49.9 µg/mL). Moreover, the Activity entry in the data set on Rattus norvegicus is “Non-Toxic”. For the same molecule, the half-life was 3.7 h in [13] and 0.72 h in data set [18]. The fraction unbound at 4 h, 5 µM in [14] was 0.22; in data set [17], 0.23. The molecule further came in with a maximum concentration (Cmax) in [19] of 1900 nM.

These data come from ChEMBL document CHEMBL4052814, “GNE-781, A Highly Advanced Potent and Selective Bromodomain Inhibitor of Cyclic Adenosine Monophosphate Response Element Binding Protein, Binding Protein (CBP)” (J Med Chem, 2017).
